5HT1a ag: human 5-HT1a receptor agonists, primary screen, cell-based, CHO, Ga15 NFAT-bla reporter; CHO 5-HT1a Ga15 NFAT-bla reporter, FRET ratio; 0% basal, 100% maximal reference agonist; activation, % at 10 µM; 65,000 compounds, 0.56% hits; AID 567, 2006;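 active = activation above the screen-wide mean activation plus 3 SD, cut at about 19% in these data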;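 note: 0% = DMSO wells and 100% = 5-CT at EC100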
HTR1E agonist: 5-HT1E receptor agonists, primary screen, cell-based, HTS; CHO 5-HT1E Ga15 NFAT-bla reporter, FRET; 0% DMSO wells, 100% control agonist wells; activation, % at 6 µM; 65,000 compounds, 0.69% hits; AID 574, 2007;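 active = activation above a set limit, the screen-wide mean activation plus 3 SD, cut at about 8.5% in these data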;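 note: 100% = positive control agonist at 1 µM giving full maximal response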
S1P3 agonist: human S1P3 receptor agonists, primary screen, cell-based, primary and confirmation, NFAT-BLA reporter. S1P3 NFAT-BLA reporter cells, agonism, FRET ratio; relative to 1 µM S1P, basal subtracted. activation, % at 4.5 µM. 60,000 compounds, 0.1% hits;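 active = activation above the screen-wide mean plus 3 SD, cut at about 4.5% in these data, passing the limit was not always enough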
Target sequence (Q99500 whole entry, looked up): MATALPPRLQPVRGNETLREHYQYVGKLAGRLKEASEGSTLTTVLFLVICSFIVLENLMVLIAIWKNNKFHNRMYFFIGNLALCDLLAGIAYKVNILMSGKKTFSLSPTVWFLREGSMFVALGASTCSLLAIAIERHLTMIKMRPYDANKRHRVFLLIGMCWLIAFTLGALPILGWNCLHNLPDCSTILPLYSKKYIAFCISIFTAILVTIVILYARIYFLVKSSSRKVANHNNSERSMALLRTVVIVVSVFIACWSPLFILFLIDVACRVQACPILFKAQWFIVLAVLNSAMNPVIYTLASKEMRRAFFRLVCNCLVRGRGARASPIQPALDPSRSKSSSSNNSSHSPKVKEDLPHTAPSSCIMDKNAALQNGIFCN
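Material: Human S1P3 NFAT-BLA reporter CHO cells | Incubation: Overnight plating, 4 h compound 37 °C, 2 h substrate RT | Signal: FRET β-lactamase substrate fluorescence, excitation 405 nm, 460/535 nm emission ratio, background-subtracted | Compound: 4.5 µM final, single dose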
S1P1 ag-PAM: S1P1 agonists and agonism potentiators, primary screen, cell-based, primary and confirmation screens, CRE-bla reporter; activation, % at 9.5 µM; 56,000 compounds, 0.57% hits; S1P1 CRE-bla cells, forskolin, beta-lactamase FRET, potentiator mode; S1P1 agonist co-added at EC20, 2 nM; 100% = saturating reference agonist, 0% = basal; AID 449, 2006; Sphingosine 1-phosphate receptor 1 (Homo sapiens), P21453;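 active = activation above a cutoff set at the mean activation of all tested compounds plus 3 SD, cut at about 54% in these data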;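 note: forskolin at 4 µM as EC80 and the EC20 agonist is SEW2871; 100% = SEW2871 at its EC100 plus forskolin at EC80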
5-HT1A blocker: human 5-HT1a receptor antagonists, primary screen, cell-based, CHO, Ga15 NFAT-bla reporter; CHO 5-HT1a Ga15 NFAT-bla reporter, antagonist mode; inhibition, % at 10 µM; 62,000 compounds, 0.68% hits;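 active = inhibition above the mean of all tested compounds plus 3 SD, cut at about 43% in these data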;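 note: receptor stimulated by 5-CT agonist at 100 nM near EC80; beta-lactamase reporter measured by ratiometric fluorescence of a cleavable substrate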
HTR1E antagonist: 5-HT1E receptor antagonists, primary screen, cell-based, HTS; AID 571, 2007; 65,000 compounds, 0.99% hits; CHO 5-HT1E Ga15 NFAT-bla reporter, FRET, antagonist; inhibition, % at 6 µM; 5-hydroxytryptamine receptor 1E (Homo sapiens), P28566;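 active = inhibition above a set limit, the mean inhibition across every tested compound plus 3 SD, cut at about 29% in these data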;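 note: signal is the 460 over 535 nm emission ratio of beta-lactamase substrate; 0% = agonist plus DMSO wells and 100% = wells without agonist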
An asterisk follows results filed as active; x = no result given. In the library only some 3% were active in any assay of this set; here they are far more common.

SMILES	5HT1a ag	HTR1E agonist	S1P3 agonist	S1P1 ag-PAM	5-HT1A blocker	HTR1E antagonist
COc1ccc(C(C(=O)OC(C)CN(C)C)c2ccccc2)cc1 (configuration not stated)	-2	-1	0	-8	-5	2
CCOC(=O)N1CCC(NC(=O)c2cc3c(-c4ccccc4F)nn(C)c3s2)CC1	1	1	-1	-16	7	0
COC(=O)c1[nH]c2c(c1C)C(=O)CC(c1cccs1)C2 (configuration not stated)	-4	0	-1	-2	39	57*
COc1cccc(N2CC(O)=C(c3nc4ccccc4c(=O)[nH]3)C2=N)c1	-1	-1	x	x	16	34*
O=C(CCN1C(=O)c2ccccc2C1=O)N1CCC(c2ccccc2)C1 (configuration not stated)	32*	1	1	x	-6	-5
O=C(c1ccco1)N1CCN(C(=O)N2c3ccccc3Sc3ccccc32)CC1	-2	-1	-2	15	58*	74*
Cc1sc2ncnc(Sc3nnnn3-c3ccccc3)c2c1C	-4	-1	-1	87*	42	26
COc1ccc(OC)c(C2CC(=O)c3c([nH]c(C(=O)OC(C)C)c3C)C2)c1 (configuration not stated)	0	-1	-1	-15	71*	87*
CS(=O)(=O)N1CCC(C(=O)Nc2ccccc2Sc2ccccc2)CC1	0	0	0	9	12	2
C=C1C(C(=O)N2CCOCC2)C1C(=O)N1CCOCC1 (configuration not stated)	-2	0	0	-12	-3	7
COc1ccc(C2=CC(c3ccc(Cl)cc3)n3cnnc3N2)cc1OC (configuration not stated)	-7	-1	x	x	40	35*
O=S(=O)(c1cccs1)N1CCN(CC(O)COc2cc(Cl)ccc2Cl)CC1 (configuration not stated)	-1	0	-1	66*	-4	8
C/C=C/COC(=O)c1[nH]c2c(c1C)C(=O)CC(c1ccco1)C2 (configuration not stated)	-3	0	-2	1	64*	78*
CSc1ccc(C2C(C#N)=C(N)N(c3ccccc3)C3=C2C(=O)CCC3)cc1 (configuration not stated)	0	0	x	x	43*	11
COc1ccc(OC)c(C(=O)c2oc3ccccc3c2NC(C)=O)c1	0	-1	0	-3	12	-11
CCOC(=O)CNC(=O)Cn1cnc2sc(C)c(S(=O)(=O)N3CCC(C)CC3)c2c1=O	60*	1	x	x	-11	-3
O=S(=O)(NCCc1ccccn1)c1ccc(F)c(F)c1	2	0	-1	10	12	-6
O=c1c2ccccc2c2ccccc2c(=O)n1CC1CCCO1 (configuration not stated)	-3	0	-1	-4	-6	35*
CCOc1ccccc1NC(=O)N1CCCC1C(=O)Nc1ccc(-n2cnnn2)c(C)c1 (configuration not stated)	-1	1	x	x	0	2
COc1ccc(CCN2C(=O)c3[nH]nc(-c4ccccc4O)c3C2c2ccccc2)cc1OC (configuration not stated)	1	1	-1	-2	35	6
O=S(=O)(NCc1cn2ccsc2n1)c1cccs1	-5	0	0	-36	2	0
COc1ccccc1Oc1ccc2c(c1)C(=O)N(c1ccc(O)cc1)C2=O	-3	1	-1	112*	-1	-3
CC1(C)CC(=O)C2=C(C1)NC(SCC(=O)Nc1ccccc1)=C(C#N)C21CCCCC1	2	-1	-1	20	10	3
CCN(CC)C(=O)C1CCN(S(=O)(=O)c2ccc3oc4ccccc4c3c2)CC1	0	1	-2	84*	8	6
Cc1cccc(N=c2oc3cc(O)ccc3cc2C(N)=O)c1	64*	24*	2	-105	-190	-15
CC1=CCC2C(=O)N(c3ccc(Br)cc3C)C(=O)C2C1 (configuration not stated)	0	0	-1	-15	1	-7

Assay outcomes from PubChem BioAssay.
